A selection: hits, their analogues and other compounds. The true share with any hit is near 1.5%.
AF4-AF9 inh: MLL-AF4/AF9 protein interaction inhibition; AlphaScreen, biotin-AF4 peptide binding to FLAG-AF9; inhibition, % at 10 µM; 350,000 compounds, 0.47% hits;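 active means every replicate reaching a set inhibition limit, whatever the replicate mean, cut at about 25% in these data; inconclusive means mean inhibition reaches that limit but some replicates miss it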;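 further: 0% = plate neutral control median and 100% = total signal loss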
S100A4 inh HTS: inhibitors of human S100A4 binding to myosin IIA peptide | P26447 | S100A4/TAMRA-MyoIIA peptide fluorescence polarization | inhibition, % at 10.7 µM | 360,000 compounds, 0.14% hits | AID 652163;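 active means mean inhibition of at least 70% across replicates, with every replicate also reaching that level; inconclusive means mean inhibition reaches 70% but some replicates fall short; inactive means mean inhibition below 70%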
Target sequence (P26447 whole entry, looked up): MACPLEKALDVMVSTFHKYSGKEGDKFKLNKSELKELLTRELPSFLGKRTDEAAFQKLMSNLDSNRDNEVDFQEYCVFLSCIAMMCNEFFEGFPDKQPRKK
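Test system – S100A4 monomer (human) · Compound – single-point compound testing · Schedule – 5 min incubation before reading · Probe or stimulus – TAMRA-labelled myosin IIA heavy-chain peptide probe, 5 nM · Benchmarks – neutral control DMSO, positive control TFP · Medium – Calcium-containing HEPES buffer, pH 7.2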
RAD52 inh: RAD52 (human) annealing inhibition; P43351; recombinant RAD52 DNA annealing, FRET fluorescence; inhibition, % at 18.7 µM; 360,000 compounds, 0.46% hits; AID 651710;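 active means every replicate showing at least 50% inhibition; inconclusive means mean inhibition at least 50% but not in every replicate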
Target sequence (P43351 whole entry, looked up): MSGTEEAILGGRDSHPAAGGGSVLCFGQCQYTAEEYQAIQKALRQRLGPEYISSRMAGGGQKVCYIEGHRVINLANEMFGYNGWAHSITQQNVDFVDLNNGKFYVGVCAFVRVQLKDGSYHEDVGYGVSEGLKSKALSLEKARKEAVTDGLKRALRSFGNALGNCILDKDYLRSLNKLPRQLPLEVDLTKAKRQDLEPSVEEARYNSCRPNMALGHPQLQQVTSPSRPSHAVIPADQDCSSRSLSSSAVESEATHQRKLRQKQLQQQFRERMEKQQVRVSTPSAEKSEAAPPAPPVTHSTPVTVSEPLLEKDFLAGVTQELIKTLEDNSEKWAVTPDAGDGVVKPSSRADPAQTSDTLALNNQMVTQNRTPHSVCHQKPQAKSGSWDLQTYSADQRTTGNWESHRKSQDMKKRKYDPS
RAD54 branch: inhibitors of human RAD54 branch migration; RAD54 Holliday junction branch migration, FAM/BHQ fluorescence; inhibition, % at 10.4 µM; 360,000 compounds, 0.14% hits;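 active means mean normalized replicate activity at least 40 and at least half of replicates scoring 40 or more; inconclusive means only one of the two criteria met; inactive means mean below 40 and under half of replicates reaching 40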;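 further: 0% = median of neutral control wells and 100% = median of positive control wells; inhibitors cause a drop in the FAM fluorescence signal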
dFosB act-1: activators of mouse delta FosB homodimer | 340,000 compounds, 0.99% hits | purified delta FosB, TAMRA-CDK5 oligo fluorescence polarization; percent of positive-control signal above neutral wells | P13346 | activation, % at 25 µM | AID 493131;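 active means mean activation above about 17%, with every replicate also reaching it, limit read from the data, passing the limit was not always enough; inconclusive means only one of the two conditions met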
dFosB act-2: delta FosB (mouse) homodimer activation. shares compounds with dFosB act-1. purified delta FosB, TAMRA-CDK5 oligo fluorescence polarization; normalised: neutral wells 0, positive control 100. activation, % at 24.9 µM. 2,400 tested, under 10 active. AID 588690;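 active means highest replicate activation at or above 34% and every replicate reaching that threshold; inconclusive means meets only one of the two criteria; inactive means meets neither criterion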;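 further: higher polarization means more probe DNA bound by delta FosB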
* marks the source's active call; other numbers are inactive results; ? = inconclusive; . = no result shown.

SMILES	AF4-AF9 inh	S100A4 inh HTS	RAD52 inh	RAD54 branch	dFosB act-1	dFosB act-2
Cc1cc(C)cc(NC(=O)CSc2nnc(NC(=O)C3CC3)s2)c1	-4.2	-33.3	-16.9	6.4	28.2*	-2.4
O=c1cc(CSc2nnc(COc3ccc(Cl)cc3)o2)c2ccccc2[nH]1	.	.	.	-4.5	-7.1	.
COc1ccc(-c2cc(C)no2)cc1S(=O)(=O)N1CCOc2ccc(C)cc21	-2.3	-1.5	-18.0	8.3	44.1*	-5.8
COc1ccc(NC(=O)N(C)C[C@@H]2Oc3ccc(NC(=O)Cc4cn(C)c5ccccc45)cc3CC(=O)N([C@H](C)CO)C[C@@H]2C)cc1	2.7	11.3	-0.1	0.3	.	.
O=C(Cc1cccnc1)N1CC(=O)N2[C@H](CO)[C@@H](c3ccc(C4=CCCC4)cc3)[C@@H]2C1	-2.3	-3.6	7.1	.	.	.
O=c1cc(O)c2ccc(O)cc2o1	-1.5	26.2	-12.0	-4.1	-1.1	.
CCn1c(=O)c(C(=O)Nc2ncccc2O)c(O)c2ccccc21	-1.5	-2.6	-5.5	-9.5	25.7*	-0.8
C[C@H]1CN([C@@H](C)CO)C(=O)Cc2cc(NC(=O)Cc3ccccc3)ccc2O[C@H]1CN(C)Cc1ccc(C(=O)Nc2ccccc2N)cc1	-1.2	5.7	3.1	.	.	.
O=C(O)CCNC(=O)c1ccccc1	-1.9	11.8	-3.2	0.1	1.7	.
O=C(CCN1CCCCC1)NCC[C@H]1CC[C@H](NC(=O)C2CCOCC2)[C@H](CO)O1	-1.7	4.6	1.2	2.1	.	.
O=C(COc1ccc(Cl)cc1Cl)Nc1c(-c2cccs2)nc2ccccn12	.	.	.	-0.5	118.7*	1.6
COc1ccc(NS(=O)(=O)c2cccc(NC(=O)COc3ccccc3[N+](=O)[O-])c2)cc1	-0.3	-1.7	-8.7	1.1	25.0*	1.4
C[C@H]1CN([C@@H](C)CO)C(=O)c2cccc(NC(=O)Nc3ccccc3)c2O[C@@H]1CN(C)Cc1ccncc1	0.2	-3.1	2.7	-7.2	.	.
O=C(Nc1ccncc1)c1ccc2c(c1)C(=O)N(C1CCCCC1)C2=O	.	.	.	-1.7	26.2*	5.8
Cc1ccc(C(=O)C[n+]2ccc3ccccc3c2)cc1	-0.9	0.7	-6.3	.	-4.3	.
Cc1noc(C)c1NC(=O)N(C)C[C@H]1OCCCC[C@@H](C)Oc2ccc(NS(=O)(=O)c3ccc(F)cc3)cc2C(=O)N([C@H](C)CO)C[C@@H]1C	-3.0	-47.3	22.0	1.8	.	.
CC(C)c1nc(SCC(=O)Nc2cccc(C(F)(F)F)c2)c2c(=O)n(C)c(=O)n(C)c2n1	-3.0	3.7	1.3	-13.2	-11.2	.
C[C@@H]1CN([C@@H](C)CO)C(=O)Cc2cc(NC(=O)CCC(F)(F)F)ccc2O[C@@H]1CN(C)Cc1ccc(Oc2ccccc2)cc1	.	.	.	-4.8	.	.
CN(C)C(=O)c1ccc(-c2ccc([C@@H]3[C@H](CO)N4C(=O)CN(C(=O)C5CCCC5)C[C@@H]34)cc2)cc1	-4.0	8.6	4.7	.	.	.
O=C(COC(=O)CNC(=O)c1sc2ccccc2c1Cl)Nc1c(Cl)cc(Cl)cc1Cl	1.1	-1.3	-5.4	5.0	40.1*	7.6
Cc1ccc(SCC(=O)OCC(=O)N(CC(C)C)c2c(N)n(Cc3ccccc3)c(=O)[nH]c2=O)cc1C	-4.0	-0.3	-11.5	-14.5	33.4*	-4.3
CCCCn1c(N)c(N(CC(C)C)C(=O)C2CCN(S(=O)(=O)c3ccc(OCC)cc3)CC2)c(=O)[nH]c1=O	-0.9	1.0	-3.6	-12.4	19.1*	4.3
O=C(Cn1nnc(-c2ccc(CN3CCOCC3)cc2)n1)Nc1nc(-c2ccccc2)cs1	.	.	.	-9.7	25.2*	-4.4
CN([C@@H](Cc1ccc(OS(=O)(=O)c2cccc3cnccc23)cc1)C(=O)N1CCN(c2ccccc2)CC1)S(=O)(=O)c1cccc2cnccc12	.	.	.	5.8	20.5*	1.8
Cc1ccc2c(c1)[C@@H]1CN(C)CC[C@@H]1N2S(=O)(=O)c1ccc([N+](=O)[O-])cc1	8.8	-4.9	3.7	-5.0	-1.9	.
SMILES	AF4-AF9 inh	S100A4 inh HTS	RAD52 inh	RAD54 branch	dFosB act-1	dFosB act-2
COc1ccc(NC(=O)c2sc3ncn(CC(=O)N4CCN(c5ccccn5)CC4)c(=O)c3c2C)c(OC)c1	-2.6	-2.0	-13.5	0.4	11.4	.
O=C(Cn1cc(C(F)(F)F)cc(Cl)c1=O)NCc1ccc(Cl)cc1Cl	-2.3	-2.4	-13.6	2.1	46.2*	2.4
O=c1[nH]c(Cn2nnc(-c3ccccc3)n2)nc2scc(-c3ccccc3)c12	.	.	.	-5.0	34.5*	0.2
C[C@@H]1CN([C@H](C)CO)C(=O)c2cc(NS(=O)(=O)c3ccc(F)cc3)ccc2O[C@@H](C)CCCCO[C@@H]1CN(C)Cc1ccccc1	5.9	-34.1	24.5	-7.7	.	.
Cc1ccccc1-n1c(=O)cc(NCc2ccc3c(c2)OCO3)[nH]c1=O	.	.	.	6.6	-3.7	.
CCN(C(=O)COC(=O)CCc1ccccc1OC)c1c(N)n(Cc2ccccc2)c(=O)[nH]c1=O	-5.4	2.8	-1.4	6.8	27.7*	2.0
COc1ccc(OC)c(/C=N/NC(=O)c2[nH]nc3c2CCc2ccccc2-3)c1	-0.8	-11.9	-8.2	.	22.8*	0.5
S=c1nc(-c2ccc(Br)cc2)[nH]c2ccccc12	-6.4	-7.2	-15.8	7.0	45.4*	-1.3
COc1cccc(-c2ccc3c(c2)[C@@H]2[C@@H](CCN2C(=O)c2ccccc2F)[C@H](CO)N3C)c1	4.4	0.8	25.6	7.0	.	.
CO[C@@H]1CN(C)C(=O)c2ccc(NC(=O)C3CC3)cc2OC[C@@H](C)N(CCC(F)(F)F)C[C@H]1C	-2.6	6.7	9.2	.	.	.
Cc1cc(C)cc(OCC(=O)Nc2ccc(-n3cnnn3)cc2)c1	2.1	-7.2	-12.0	-4.2	33.6*	5.6
Cc1c(-c2nc(N)nc(Nc3ccc(F)cc3)n2)oc2ccccc12	.	.	.	4.0	70.7*	9.0
C[C@@H]1CCCCO[C@@H](CN(C)C(=O)CCC(F)(F)F)[C@@H](C)CN([C@@H](C)CO)C(=O)c2cc(NC(=O)CCC(F)(F)F)ccc2O1	-2.7	5.8	-2.1	3.4	.	.
COc1ccccc1NC(=O)NNC(=O)c1cc2ccccc2cc1O	-1.1	0.5	-6.1	5.4	13.9	.
O=C(Nc1ccc(F)cc1)N1C[C@@H]2[C@H](c3ccccc31)[C@@H](CO)N2C(=O)Cc1cccnc1	-0.6	2.8	-11.5	-6.3	.	.
COCC#Cc1cnc2c(c1)C(=O)N([C@H](C)CO)C[C@H](C)[C@H](CN(C)C(C)=O)O2	-12.4	-9.3	5.9	-3.5	.	.
C[C@@H]1CCCCO[C@@H](CN(C)Cc2ccc(C(F)(F)F)cc2)[C@H](C)CN([C@H](C)CO)C(=O)c2cc(NC(=O)Nc3ccc4c(c3)OCO4)ccc2O1	2.3	1.9	2.7	-2.6	.	.
CCN(CC)S(=O)(=O)c1ccc(/C=C/C(=O)OCC(=O)Nc2ccc(S(N)(=O)=O)cc2)cc1	0.3	-13.4	-8.9	.	116.2*	5.5
Cn1cnnc1Sc1cc(N2CCN(S(=O)(=O)c3ccc4ccccc4c3)CC2)ccc1[N+](=O)[O-]	.	.	.	-2.4	18.9*	-0.6
CS(=O)(=O)c1ccc2nc(NC(=O)c3cccc(NS(=O)(=O)c4ccc(F)c(F)c4)c3)sc2c1	.	.	.	.	29.0*	-8.0

Bioassay records as filed in PubChem BioAssay.
